Test results taken from ChEMBL document CHEMBL1124444, “Hydroxyacetophenone-derived antagonists of the peptidoleukotrienes” (1989).

Each compound was assayed on Cavia porcellus (assay: Compound (50 mg/kg, intraperitoneally) was tested in spontaneously breathing, conscious guinea pigs challenged with aerosolized LTD4 (60-min pretreatment)). Details: not given.
Assay type: functional

Row | Structure (SMILES) | Protection
1 | CCCc1c(OCc2ccc(C(=O)O)cc2OC)ccc(C(=O)NC)c1O | 33%
2 | COc1cc(C(=O)O)ccc1COc1ccc(C(C)=O)c(O)c1C | 17%

Species on record: Cavia porcellus
Experiment: Percent inhibition of the leukotriene D4 (LTD4)-induced contraction of guinea pig tracheal spirals at 50 uM concentration
Assay type: functional
Details: Trachea
Summary of the method: (§1)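 Guinea pig tracheal spirals were split into paired sections in 10 mL baths of modified Krebs at 37 °C, gassed with 95% O₂/5% CO₂, under 2 g resting tension. After 60 min equilibration (washes every 15 min), reproducible contractions to 8 nM LTD₄ or 8 nM LTE₄ were obtained. Compound was added for 10 min, then agonist challenge repeated; percent inhibition is relative to the vehicle-treated paired section.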

Row | Structure (SMILES) | inhibition at 50 µM
3 | CCCCCC(=O)c1ccc(OCc2ccc(C(=O)O)cc2OC)c(CCC)c1O | 20%
4 | CCCc1c(OCc2ccc(C(=O)O)cc2OC)ccc(C(=O)c2ccccc2)c1O | 20%
5 | CCCCCCNC(=O)c1ccc(OCc2ccc(C(=O)O)cc2OC)c(CCC)c1O | 27%
6 | CCCc1ccccc1OCc1ccc(C(=O)O)cc1OC | 81%
7 | CCCc1c(OCc2ccc(C(=O)O)cc2OC)ccc(C(=O)N2CCCC2)c1O | 90%
8 | CCCc1c(OCC(O)CSCC(=O)O)ccc(C(C)=O)c1O (configuration not stated) | 44%

Species on record: Cavia porcellus
Experiment: Percent inhibition of the leukotriene E4 (LTE4)-induced contraction of guinea pig tracheal spirals at 1 uM concentration
Details: Trachea

Row | Structure (SMILES) | inhibition at 1 µM
9 | CCCc1c(OCc2ccc(NC(=O)c3ccccc3C(=O)O)cc2)ccc(C(C)=O)c1O | 49%

The compounds below were run against T1, Cysteinyl leukotriene receptor 1 (Cavia porcellus) (UniProt Q2NNR5) (assay: Dissociation constant (KB) […] was evaluated in vitro in isolated guinea pig tracheal strips). Details: not given.
T1 sequence (whole entry): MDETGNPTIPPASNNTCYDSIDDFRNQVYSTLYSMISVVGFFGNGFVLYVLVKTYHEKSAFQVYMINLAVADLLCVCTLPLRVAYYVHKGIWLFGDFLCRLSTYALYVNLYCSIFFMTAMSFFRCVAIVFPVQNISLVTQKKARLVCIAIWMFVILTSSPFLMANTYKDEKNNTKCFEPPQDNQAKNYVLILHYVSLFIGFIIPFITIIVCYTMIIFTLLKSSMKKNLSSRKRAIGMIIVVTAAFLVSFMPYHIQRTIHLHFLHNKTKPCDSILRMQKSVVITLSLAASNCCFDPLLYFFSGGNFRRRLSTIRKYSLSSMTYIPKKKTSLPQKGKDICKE

Row | Kb | Structure (SMILES)
10 | 850 nM | COc1cc(C(=O)O)ccc1COc1ccc(C(C)=O)c(O)c1C

Species on record: Cavia porcellus
Experiment: Percent inhibition of the leukotriene E4 (LTE4)-induced contraction of guinea pig tracheal spirals at 10 uM concentration
Assay type: functional
Details: Trachea
Summary of the method: as §1

Row | Structure (SMILES) | inhibition at 10 µM
11 | COc1cc(C(=O)O)ccc1CN(Cc1ccccc1)c1ccc(C(C)=O)c(O)c1 | 36%
12 | CCCc1c(OCc2ccc(C(=O)O)cc2OC)ccc(C(=O)NC)c1O | 50%
13 | COc1cc(C(=O)O)ccc1COc1ccc(C(C)=O)c(OCc2ccccc2)c1 | 24%
14 | CCCNc1c(C(C)=O)ccc(OCc2ccc(C(=O)O)cc2OC)c1CCC | 61%
15 | CCCCCCOc1c(C(C)=O)ccc(OCc2ccc(C(=O)O)cc2OC)c1CCC | 22%
16 | C=CCc1c(OCc2ccc(C(=O)O)cc2OC)ccc(C(C)=O)c1O | 100%
17 | COc1cc(C(=O)O)ccc1COc1ccc(C(C)=O)c(O)c1C/C=C/c1ccccc1 | 32%
18 | C/C=C/c1cc(=O)oc2c(CCC)c(OCc3ccc(C(=O)O)cc3OC)ccc12 | 21%
19 | CCCc1c(NCc2ccc(C(=O)O)cc2OC)ccc(C(C)=O)c1O | 73%
20 | CCCc1c(OCc2ccc(C(=O)O)cc2OC)ccc(C(C)=O)c1OCc1ccc(OC)cc1 | 25%
21 | C/C=C\c1cc(=O)oc2c(CCC)c(OCc3ccc(C(=O)O)cc3OC)ccc12 | 23%
22 | CC/N=C(/NCC)NCCCC[C@@H](NC(=O)[C@H](Cc1ccc(O)cc1)NC(=O)[C@H](CO)NC(=O)[C@@H](Cc1c[nH]c2ccccc12)NC(=O)[C@@H](Cc1ccc(Cl)cc1)NC(=O)[C@@H](Cc1ccc(Cl)cc1)NC(C)=O)C(=O)N[C@@H](CC(C)C)C(=O)N[C@@H](CCCN=C(N)N)C(=O)N1CCC[C@H]1C(=O)N[C@H](C)C(N)=O | 40%
23 | CCCc1c(N(Cc2ccc(C(=O)O)cc2OC)C(=O)c2ccccc2)ccc(C(C)=O)c1O | 12%
24 | COc1cc(C(=O)O)ccc1COc1ccc(C(C)=O)c(O)c1CCCC(C)=O | 21%
25 | CCCc1cc2ccccc2cc1OCc1ccc(C(=O)O)cc1OC | 51%
26 | CCCc1c(OCc2ccc(C(=O)O)cc2OC)ccc2c(/C=C/c3ccccc3)cc(=O)oc12 | 7%

Species on record: Cavia porcellus
Experiment: Percent inhibition of the leukotriene D4 (LTD4)-induced contraction of guinea pig tracheal spirals at 3.3 uM concentration
Assay type: functional
Details: Trachea, in the assay text read “leukotriene E4 (LTE4)” for “leukotriene D4 (LTD4)”
Summary of the method: as §1

Row | Structure (SMILES) | inhibition at 3.3 µM
27 | CCCc1c(OCc2ccc(C(=O)O)cc2OCCCn2cnnn2)ccc(C(C)=O)c1O | 87%
28 | CCCc1c(OCc2ccc(-c3nn[nH]n3)c(Br)c2)ccc(C(C)=O)c1O | 66%
29 | CCCc1c(OCc2cccc(NC(=O)CCC(=O)O)c2)ccc(C(C)=O)c1O | 62%
30 | CCCc1c(OCc2ccc(C(=O)O)cc2OCCCC#N)ccc(C(C)=O)c1O | 78%
31 | CCCc1c(OCc2ccc(-c3nn[nH]n3)cc2)ccc(C(C)=O)c1O | 76%
32 | CCCc1c(OCc2ccc(C(=O)NS(C)(=O)=O)cc2OC)ccc(C(C)=O)c1O | 37%

Species on record: Cavia porcellus
Experiment: Percent inhibition of the leukotriene D4 (LTD4)-induced contraction of guinea pig tracheal spirals at 4 uM concentration
Assay type: functional
Details: Trachea
Summary of the method: as §1

Row | Structure (SMILES) | inhibition at 4 µM
33 | CCCc1c(OCc2ccc(C(=O)O)cc2[N+](=O)[O-])ccc(C(C)=O)c1O | 57%
34 | COc1cc(C(=O)O)ccc1COc1ccc(C(C)=O)c(O)c1C | 33%
35 | CCCc1c(OCc2ccc(OC)c(/C=C/C(=O)O)c2)ccc(C(C)=O)c1O | 63%
36 | CCCc1c(OCc2ccc(C(=O)O)cc2)ccc(C(C)=O)c1O | 36%
37 | CCCc1c(OCc2ccc(/C=C/C(=O)O)c(OC)c2)ccc(C(C)=O)c1O | 66%

Species on record: Cavia porcellus
Experiment: Percent inhibition of the leukotriene E4 (LTE4)-induced contraction of guinea pig tracheal spirals at 10 uM concentration; NS means data was not statistically significant.
Assay type: functional
Details: Trachea
Summary of the method: as §1

Row | Structure (SMILES) | inhibition
38 | CCCc1c(OCc2ccc(C(=O)O)cc2OC)ccc(C(C)=O)c1NC(C)=O | Not statistically significant
39 | CCCCOC(=O)c1ccc(OCc2ccc(C(=O)O)cc2OC)c(CCC)c1O | Not statistically significant
40 | CCCc1c(OCc2ccc(C(=O)O)cc2OC)cc2oc(-c3ccccc3)cc(=O)c2c1O | Not statistically significant
41 | CCCN(C(=O)c1ccc(C(=O)O)cc1)c1ccc(C(C)=O)c(O)c1 | Not statistically significant
42 | CCCc1c(OCc2cccc(NS(=O)(=O)c3ccccc3)c2)ccc(C(C)=O)c1O | Not statistically significant
43 | CCCc1c(O)cccc1OCc1ccc(C(=O)O)cc1OC | Not statistically significant
44 | CCCc1c(OCc2ccc(C(=O)O)cc2OC)ccc(C(C)=O)c1NC(=O)c1ccccc1 | Not statistically significant
45 | C=CCc1c(OCc2ccc(C(=O)O)cc2OC)cc2oc(-c3ccccc3)cc(=O)c2c1O | Not statistically significant
46 | CCCc1cc2c(cc1OCc1ccc(C(=O)O)cc1OC)C(=O)c1ccccc1-2 | Not statistically significant
47 | COc1cc(C(=O)O)ccc1COc1cc(O)c2c(=O)ccn(C)c2c1 | Not statistically significant
48 | CCCCCCOc1cc(OCc2ccc(C(=O)O)cc2OC)ccc1C(C)=O | Not statistically significant
49 | CCCc1c(OCc2ccc(C(=O)NS(=O)(=O)c3ccccc3)cc2OC)ccc(C(C)=O)c1O | Not statistically significant
50 | CCCc1c(OCc2ccc(C(=O)O)cc2OC)ccc(-c2ccc3ccccc3n2)c1O | Not statistically significant
51 | CCCc1c(OCc2ccc(/C=C/C(=O)Nc3nn[nH]n3)cc2)ccc(C(C)=O)c1O | Not statistically significant
52 | COc1cc(C(=O)O)ccc1CNc1ccc(C(C)=O)c(O)c1 | Not statistically significant
53 | CCCc1c(OCc2ccc(C(=O)O)cc2OC)ccc2c1C(=O)c1ccccc1-2 | Not statistically significant

Species on record: Cavia porcellus
Experiment: Inhibition of the leukotriene D4 (LTD4)-induced contraction of guinea pig tracheal spirals at 10 uM concentration
Assay type: functional
Details: Trachea
Summary of the method: as §1

Row | Structure (SMILES) | inhibition at 10 µM
54 | CCCc1c(OCc2ccc(OCCCc3nnn[nH]3)cc2)ccc(C(C)=O)c1O | 56%
55 | CCCc1c(OCc2ccc(C(=O)O)cc2OCC)ccc(C(C)=O)c1O | 83%
56 | CCCc1c(OCc2ccc(C(=O)O)cc2[N+](=O)[O-])ccc(C(C)=O)c1O | 93%
57 | COc1cc(C(=O)O)ccc1COc1ccc(C(C)=O)c(O)c1C | 73%
58 | CCCc1c(OCC(=O)c2ccc(C(=O)O)cc2)ccc(C(C)=O)c1O | 66%
59 | CCCCCCNc1cc(OCc2ccc(C(=O)O)cc2OC)ccc1C(C)=O | 11%
60 | CCCc1c(OCc2cc(Br)c(C(=O)O)cc2OC)ccc(C(C)=O)c1O | 43%
61 | CCCc1cc(C(C)O)ccc1OCc1ccc(C(=O)O)cc1OC (configuration not stated) | 44%
62 | CCCc1c(OCCCSCCC(=O)O)ccc(C(C)=O)c1O | 50%
63 | CCCc1c(OCc2ccc(C(=O)NO)cc2OC)ccc(C(C)=O)c1O | 65%
64 | CCCc1c(OCCCCCC(=O)O)ccc(C(C)=O)c1O | 52%
65 | CCCc1c(OCc2ccc(C(=O)O)cc2)ccc(C(C)=O)c1O | 100%
66 | CCCc1c(OCCCS(=O)(=O)CC(=O)O)ccc(C(C)=O)c1O | 34%
67 | CCCc1c(OCc2cccc(NS(C)(=O)=O)c2)ccc(C(C)=O)c1O | 26%
68 | CCCc1c(OCCCCSCC(=O)O)ccc(C(C)=O)c1O | 75%
69 | CCCc1c(OC(c2ccccc2)c2ccc(C(=O)O)cc2)ccc(C(C)=O)c1O (configuration not stated) | 16%
70 | CCCc1ccccc1OCc1ccc(C(=O)O)cc1OC | 25%
71 | CCCc1cc(C(C)=O)ccc1OCc1ccc(C(=O)O)cc1OC | 67%
72 | CCCc1c(OCc2ccc(C(=O)O)cc2OC)ccc(C(=O)N2CCCC2)c1O | 37%
73 | CCCc1c(OCCCCSCCC(=O)O)ccc(C(C)=O)c1O | 74%
74 | CCCc1c(OCc2ccc(/C=C/c3nn[nH]n3)cc2)ccc(C(C)=O)c1O | 44%
75 | CCCc1c(OCc2ccc(C(=O)O)cc2)ccc(C(=O)C(F)(F)F)c1O | 36%
76 | CCCc1c(OCc2ccc(C(=O)O)cc2OC)ccc2c(=O)ccoc12 | 44%
77 | CCCc1c(OCC(O)CSCC(=O)O)ccc(C(C)=O)c1O (configuration not stated) | 19%
78 | CCCc1c(OCc2ccc(C(=O)OC)cc2OCCCn2cnnn2)ccc(C(C)=O)c1O | 75%
79 | CCCc1c(OCc2ccc(C(=O)O)cc2OC)ccc(C(=O)Nc2ccccc2)c1O | 25%
80 | CCCc1c(OCCCCC(=O)O)ccc(C(C)=O)c1O | 18%
81 | CCCc1c(OCc2ccc(C(=O)NS(C)(=O)=O)cc2OC)ccc(C(C)=O)c1O | 97%
82 | CCCc1c(OCc2cccc(N)c2)ccc(C(C)=O)c1O | 39%

Species on record: Cavia porcellus
Experiment: Percent inhibition of the leukotriene E4 (LTE4)-induced contraction of guinea pig tracheal spirals at 10 uM concentration; NS means data was not statistically significant
Details: Trachea

Row | Structure (SMILES) | inhibition
83 | CCCc1c(NC(=O)c2ccc(C(=O)O)cc2OC)ccc(C(C)=O)c1O | Not statistically significant
84 | CCCc1c(OCc2ccc(C(=O)O)cc2OC)ccc(C(=O)c2ccccc2)c1O | Not statistically significant
85 | CCCc1c(N(Cc2ccc(C(=O)O)cc2OC)C(C)=O)ccc(C(C)=O)c1O | Not statistically significant
86 | CCCC(=O)N(Cc1ccc(C(=O)O)cc1OC)c1ccc(C(C)=O)c(O)c1 | Not statistically significant
87 | CCCc1c(OCc2ccccc2-c2nn[nH]n2)ccc(C(C)=O)c1O | Not statistically significant
